Measured values reported in ChEMBL document CHEMBL3734701, “Synthesis and antibacterial activity of 4″-O-(trans-β-arylacrylamido)carbamoyl azithromycin analogs” (2015).
In brackets after ≈: the same amount, converted by molar mass.

Assays:
Assay type in all cases: functional
Streptococcus pneumoniae [1] = test: Antibacterial activity against erythromycin-resistant Streptococcus pneumoniae B1 expressing ermB gene by broth microdilution method
Method in brief: (§1)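 MICs measured in vitro by broth microdilution following NCCL recommendations, against a Gram-positive panel of sensitive and resistant strains. Azithromycin and clarithromycin were tested alongside as references.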

Streptococcus pneumoniae [2] = test: Potency index, ratio of AZM MIC to test compound MIC for erythromycin-resistant Streptococcus pneumoniae B1 expressing ermB gene
Streptococcus pyogenes [3] = test: Potency index, ratio of AZM MIC to test compound MIC for clinically isolated erythromycin-resistant Streptococcus pyogenes R2
Staphylococcus aureus [4] = test: Antibacterial activity against clinically isolated penicillin-resistant Staphylococcus aureus by broth microdilution method
Method in brief: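 Clinical penicillin-resistant S. aureus isolate, not further characterized, tested in a Gram-positive panel. MIC was measured by broth microdilution following NCCL recommendations, with azithromycin and clarithromycin as references.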

Streptococcus pneumoniae [5] = test: Potency index, ratio of EMA MIC to test compound MIC for erythromycin-resistant Streptococcus pneumoniae B1 expressing ermB gene
Staphylococcus aureus [6] = test: Antibacterial activity against erythromycin-susceptible Staphylococcus aureus ATCC 25923 by broth microdilution method
Method in brief: (§2)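 Broth microdilution MIC following the NCCL-recommended method. Panel of sensitive and resistant Gram-positive strains: S. pyogenes S2 (erythromycin-susceptible clinical isolate), S. aureus ATCC25923 and S. pneumoniae ATCC49619 (erythromycin-susceptible). Azithromycin and clarithromycin were run alongside as references.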

Streptococcus pyogenes [7] = test: Potency index, ratio of EMA MIC to test compound MIC for clinically isolated erythromycin-resistant Streptococcus pyogenes R2
Staphylococcus aureus [8] = test: Antibacterial activity against methicillin-susceptible Staphylococcus aureus ATCC 29213 by broth microdilution method; method in brief: as §1
Streptococcus pyogenes [9] = test: Antibacterial activity against clinically isolated erythromycin-resistant Streptococcus pyogenes R2 by broth microdilution method; method in brief: as §1
Streptococcus pneumoniae [10] = test: Antibacterial activity against erythromycin-resistant Streptococcus pneumoniae AB11 expressing ermB and mefA genes by broth microdilution method; method in brief: as §1
Streptococcus pyogenes [11] = test: Antibacterial activity against clinically isolated erythromycin-susceptible Streptococcus pyogenes S2 by broth microdilution method; method in brief: as §2
Streptococcus pneumoniae [12] = test: Antibacterial activity against erythromycin-resistant Streptococcus pneumoniae A22072 expressing mefA gene by broth microdilution method; method in brief: as §1
Streptococcus pneumoniae [13] = test: Antibacterial activity against erythromycin-susceptible Streptococcus pneumoniae ATCC 49619 by broth microdilution method; method in brief: as §2
Streptococcus pneumoniae [14] = test: Potency index, ratio of EMA MIC to test compound MIC for erythromycin-resistant Streptococcus pneumoniae A22072 expressing mefA gene
Streptococcus pneumoniae [15] = test: Potency index, ratio of AZM MIC to test compound MIC for erythromycin-resistant Streptococcus pneumoniae A22072 expressing mefA gene

CC[C@H]1OC(=O)[C@@H](C)[C@H](O[C@@H]2C[C@](C)(OC)[C@H](OC(=O)NNC(=O)/C=C/c3ccc(Cl)cc3)[C@@H](C)O2)[C@H](C)[C@H](O[C@H]2O[C@@H](C)C[C@@H](N(C)C)[C@@H]2O)[C@@](C)(O)C[C@H](C)CN(C)[C@@H](C)[C@H](OC(=O)NCc2ccc(OC)cc2)[C@@]1(C)O
MIC (Streptococcus pneumoniae [1]): 0.25 µg/mL (≈ 0.22 µM)
Ratio (Streptococcus pneumoniae [2]): 512
Ratio (Streptococcus pyogenes [3]): 32
MIC (Staphylococcus aureus [4]): 2 µg/mL (≈ 1.76 µM)
Ratio (Streptococcus pneumoniae [5]): 512
MIC (Staphylococcus aureus [6]): 0.5 µg/mL (≈ 0.441 µM)
Ratio (Streptococcus pyogenes [7]): 32
MIC (Staphylococcus aureus [8]): 2 µg/mL (≈ 1.76 µM)
MIC (Streptococcus pyogenes [9]): 4 µg/mL (≈ 3.52 µM)
MIC (Streptococcus pneumoniae [10]): 1 µg/mL (≈ 0.881 µM)
MIC (Streptococcus pyogenes [11]): 0.5 µg/mL (≈ 0.441 µM)
MIC (Streptococcus pneumoniae [12]): 0.12 µg/mL (≈ 0.106 µM)
MIC (Streptococcus pneumoniae [13]): 0.5 µg/mL (≈ 0.441 µM)

CC[C@H]1OC(=O)[C@@H](C)[C@H](O[C@H]2C[C@@](C)(OC)[C@@H](OC(=O)NNC(=O)/C=C/c3cccs3)[C@H](C)O2)[C@@H](C)[C@H](O[C@H]2O[C@@H](C)C[C@@H](N(C)C)[C@@H]2O)[C@@](C)(O)C[C@H](C)CN(C)[C@@H](C)[C@@H]2OC(=O)O[C@@]12C
MIC (Streptococcus pneumoniae [1]): 2 µg/mL (≈ 2.06 µM)
Ratio (Streptococcus pneumoniae [14]): 512
Ratio (Streptococcus pneumoniae [15]): 256
MIC (Staphylococcus aureus [4]): 64 µg/mL (≈ 66 µM)
MIC (Staphylococcus aureus [6]): 32 µg/mL (≈ 33 µM)
MIC (Staphylococcus aureus [8]): 64 µg/mL (≈ 66 µM)
MIC (Streptococcus pyogenes [9]): ≥ 128 µg/mL
MIC (Streptococcus pneumoniae [10]): 4 µg/mL (≈ 4.13 µM)
MIC (Streptococcus pyogenes [11]): 0.25 µg/mL (≈ 0.258 µM)
MIC (Streptococcus pneumoniae [12]): 0.015 µg/mL (≈ 0.0155 µM)
MIC (Streptococcus pneumoniae [13]): 8 µg/mL (≈ 8.25 µM)

CC[C@H]1OC(=O)[C@@H](C)[C@H](O[C@@H]2C[C@](C)(OC)[C@H](OC(=O)NNC(=O)/C=C/c3ccc(Br)cc3)[C@@H](C)O2)[C@H](C)[C@H](O[C@H]2O[C@@H](C)C[C@@H](N(C)C)[C@@H]2O)[C@@](C)(O)C[C@H](C)CN(C)[C@@H](C)[C@H](OC(=O)NCc2ccc(OC)cc2)[C@@]1(C)O
MIC (Streptococcus pneumoniae [1]): 0.5 µg/mL (≈ 0.424 µM)
Ratio (Streptococcus pneumoniae [2]): 256
MIC (Staphylococcus aureus [4]): 2 µg/mL (≈ 1.7 µM)
Ratio (Streptococcus pneumoniae [5]): 256
MIC (Staphylococcus aureus [6]): 1 µg/mL (≈ 0.848 µM)
MIC (Staphylococcus aureus [8]): 2 µg/mL (≈ 1.7 µM)
MIC (Streptococcus pyogenes [9]): 16 µg/mL (≈ 13.6 µM)
MIC (Streptococcus pneumoniae [10]): 1 µg/mL (≈ 0.848 µM)
MIC (Streptococcus pyogenes [11]): 0.5 µg/mL (≈ 0.424 µM)
MIC (Streptococcus pneumoniae [12]): 0.25 µg/mL (≈ 0.212 µM)
MIC (Streptococcus pneumoniae [13]): 0.25 µg/mL (≈ 0.212 µM)

CC[C@@H]1OC(=O)[C@H](C)[C@@H](O[C@H]2C[C@@](C)(OC)[C@@H](OC(=O)NNC(=O)/C=C/c3cccs3)[C@H](C)O2)[C@@H](C)[C@@H](O[C@@H]2O[C@H](C)C[C@H](N(C)C)[C@H]2O)[C@](C)(O)C[C@@H](C)CN(C)[C@H](C)[C@@H](OC(=O)NCc2ccc(OC)cc2)[C@]1(C)O
MIC (Streptococcus pneumoniae [1]): 0.5 µg/mL (≈ 0.452 µM)
Ratio (Streptococcus pneumoniae [2]): 256
MIC (Staphylococcus aureus [4]): 2 µg/mL (≈ 1.81 µM)
Ratio (Streptococcus pneumoniae [5]): 256
MIC (Staphylococcus aureus [6]): 0.5 µg/mL (≈ 0.452 µM)
MIC (Staphylococcus aureus [8]): 1 µg/mL (≈ 0.904 µM)
MIC (Streptococcus pyogenes [9]): 32 µg/mL (≈ 28.9 µM)
MIC (Streptococcus pneumoniae [10]): 1 µg/mL (≈ 0.904 µM)
MIC (Streptococcus pyogenes [11]): 0.25 µg/mL (≈ 0.226 µM)
MIC (Streptococcus pneumoniae [12]): 0.03 µg/mL (≈ 0.0271 µM)
MIC (Streptococcus pneumoniae [13]): 0.25 µg/mL (≈ 0.226 µM)

CC[C@H]1OC(=O)[C@@H](C)[C@H](O[C@@H]2C[C@](C)(OC)[C@H](OC(=O)NNC(=O)/C=C/c3ccc([N+](=O)[O-])cc3)[C@@H](C)O2)[C@H](C)[C@H](O[C@H]2O[C@@H](C)C[C@@H](N(C)C)[C@@H]2O)[C@@](C)(O)C[C@H](C)CN(C)[C@@H](C)[C@H](OC(=O)NCc2ccccc2)[C@@]1(C)O
MIC (Streptococcus pneumoniae [1]): 4 µg/mL (≈ 3.59 µM)
MIC (Staphylococcus aureus [4]): 2 µg/mL (≈ 1.79 µM)
MIC (Staphylococcus aureus [6]): 0.5 µg/mL (≈ 0.448 µM)
MIC (Staphylococcus aureus [8]): 2 µg/mL (≈ 1.79 µM)
MIC (Streptococcus pyogenes [9]): 16 µg/mL (≈ 14.3 µM)
MIC (Streptococcus pneumoniae [10]): 2 µg/mL (≈ 1.79 µM)
MIC (Streptococcus pyogenes [11]): 0.5 µg/mL (≈ 0.448 µM)
MIC (Streptococcus pneumoniae [12]): 0.12 µg/mL (≈ 0.108 µM)
MIC (Streptococcus pneumoniae [13]): 0.25 µg/mL (≈ 0.224 µM)

CC[C@@H]1OC(=O)[C@H](C)[C@@H](O[C@H]2C[C@@](C)(OC)[C@@H](OC(=O)NNC(=O)/C=C/c3ccccc3)[C@H](C)O2)[C@@H](C)[C@@H](O[C@@H]2O[C@H](C)C[C@H](N(C)C)[C@H]2O)[C@](C)(O)C[C@@H](C)CN(C)[C@H](C)[C@@H](OC(=O)NCc2ccccc2)[C@]1(C)O
MIC (Streptococcus pneumoniae [1]): 2 µg/mL (≈ 1.87 µM)
MIC (Staphylococcus aureus [4]): 1 µg/mL (≈ 0.934 µM)
MIC (Staphylococcus aureus [6]): 0.5 µg/mL (≈ 0.467 µM)
MIC (Staphylococcus aureus [8]): 1 µg/mL (≈ 0.934 µM)
MIC (Streptococcus pyogenes [9]): 32 µg/mL (≈ 29.9 µM)
MIC (Streptococcus pneumoniae [10]): 4 µg/mL (≈ 3.74 µM)
MIC (Streptococcus pyogenes [11]): 0.5 µg/mL (≈ 0.467 µM)
MIC (Streptococcus pneumoniae [12]): 1 µg/mL (≈ 0.934 µM)
MIC (Streptococcus pneumoniae [13]): 0.5 µg/mL (≈ 0.467 µM)

CC[C@@H]1OC(=O)[C@H](C)[C@@H](O[C@H]2C[C@@](C)(OC)[C@@H](OC(=O)NNC(=O)/C=C/c3ccco3)[C@H](C)O2)[C@@H](C)[C@@H](O[C@@H]2O[C@H](C)C[C@H](N(C)C)[C@H]2O)[C@](C)(O)C[C@@H](C)CN(C)[C@H](C)[C@@H](OC(=O)NCc2ccc(OC)cc2)[C@]1(C)O
MIC (Streptococcus pneumoniae [1]): 2 µg/mL (≈ 1.83 µM)
MIC (Staphylococcus aureus [4]): 2 µg/mL (≈ 1.83 µM)
MIC (Staphylococcus aureus [6]): 1 µg/mL (≈ 0.917 µM)
MIC (Staphylococcus aureus [8]): 4 µg/mL (≈ 3.67 µM)
MIC (Streptococcus pyogenes [9]): 64 µg/mL (≈ 58.7 µM)
MIC (Streptococcus pneumoniae [10]): 8 µg/mL (≈ 7.34 µM)
MIC (Streptococcus pyogenes [11]): 0.25 µg/mL (≈ 0.229 µM)
MIC (Streptococcus pneumoniae [12]): 0.25 µg/mL (≈ 0.229 µM)
MIC (Streptococcus pneumoniae [13]): 0.5 µg/mL (≈ 0.459 µM)
